Tests used:
[1] = biological target: Mitogen-activated protein kinase 11 (Mus musculus, UniProt Q9WUI1); assay: Displacement of [gamma-33P]-ATP binding from active recombinant murine FLAG-Mitogen-activated protein kinase p38 beta fusion protein (GST-ATF2)
How it was run: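 Filter-plate binding assay of compound competing with [γ-33P]ATP on active recombinant murine FLAG-tagged p38 fusion protein, with GST-ATF2. IC50 values are the average of two or more separate assays. Repeat determinations differed by ±20% on average.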

[2] = biological target: Mitogen-activated protein kinase 9 (Homo sapiens) (UniProt P45984); assay: Inhibition of recombinant human flag-tagged JNK2-beta-2 at 10000 nM; assay type: functional
Mitogen-activated protein kinase 9 (Homo sapiens), sequence (P45984 whole entry, looked up, the tested form may be a part): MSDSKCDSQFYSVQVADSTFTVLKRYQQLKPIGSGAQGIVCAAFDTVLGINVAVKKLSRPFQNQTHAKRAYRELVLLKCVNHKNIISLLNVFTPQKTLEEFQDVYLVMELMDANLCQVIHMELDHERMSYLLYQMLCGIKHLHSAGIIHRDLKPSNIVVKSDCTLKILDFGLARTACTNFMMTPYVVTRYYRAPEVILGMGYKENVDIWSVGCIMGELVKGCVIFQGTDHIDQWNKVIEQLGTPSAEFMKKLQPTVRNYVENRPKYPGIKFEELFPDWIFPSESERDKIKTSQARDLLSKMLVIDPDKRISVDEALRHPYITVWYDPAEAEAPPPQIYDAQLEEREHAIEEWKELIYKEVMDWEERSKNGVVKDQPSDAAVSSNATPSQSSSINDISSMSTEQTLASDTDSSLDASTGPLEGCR
How it was run: (§1)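 Kinase assay with recombinant human FLAG-tagged JNK2β fusion protein phosphorylating GST-ATF2. Phosphorylated GST-ATF2 detected by HTRF.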

[3] = biological target: Mitogen-activated protein kinase 14 (Mus musculus, UniProt P47811); assay: Tested in vitro for filter plate binding versus gamma-[33P]ATP in active recombinant murine FLAG-P38 alpha fusion protein (GST-Activating transcription factor-2).
Mitogen-activated protein kinase 14, sequence (P47811 whole entry, the tested form may be a part): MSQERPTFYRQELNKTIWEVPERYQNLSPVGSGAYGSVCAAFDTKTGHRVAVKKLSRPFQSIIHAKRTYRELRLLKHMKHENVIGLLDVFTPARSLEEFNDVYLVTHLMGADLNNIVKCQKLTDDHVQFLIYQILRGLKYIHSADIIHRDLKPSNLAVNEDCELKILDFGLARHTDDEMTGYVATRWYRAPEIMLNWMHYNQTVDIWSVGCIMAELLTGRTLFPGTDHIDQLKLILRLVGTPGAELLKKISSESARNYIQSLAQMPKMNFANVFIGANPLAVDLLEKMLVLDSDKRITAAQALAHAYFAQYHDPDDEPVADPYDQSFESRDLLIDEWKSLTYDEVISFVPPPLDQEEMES

MAP kinase p38 [4] = biological target: T1, MAP kinase p38 (Homo sapiens, UniProt O15264+Q15759+Q16539+P53778); assay: Inhibition of Tumor necrosis factor alpha release from LPS-induced THP-1 cells by ELISA; assay type: functional, cell-based
How it was run: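 Human THP-1 monocytic cells stimulated with LPS. Human TNFα in the cell supernatant measured by ELISA.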

MAP kinase p38 [5] = biological target: T1, MAP kinase p38; assay: Inhibition of LPS-induced p38-related Tumor necrosis factor alpha release in human whole blood; assay type: functional, tissue-based
[6] = biological target: Mitogen-activated protein kinase 9 (Homo sapiens) (UniProt P45984); assay: Inhibition of recombinant human flag-tagged JNK2-beta-2 at 5000 nM; assay type: functional; how it was run: as §1
MAP kinase p38 [7] = biological target: T1, MAP kinase p38; assay: Inhibition of LPS-induced p38-related Tumor necrosis factor alpha release by THP-1 cells at 4000 nM; assay type: functional, cell-based
[8] = biological target: Mitogen-activated protein kinase 11 (Mus musculus) (UniProt Q9WUI1); assay: Displacement of [gamma-33P]-ATP from recombinant murine Mitogen-activated protein kinase p38 beta at 5000 nM
Mitogen-activated protein kinase 11 (Mus musculus), sequence (Q9WUI1 whole entry): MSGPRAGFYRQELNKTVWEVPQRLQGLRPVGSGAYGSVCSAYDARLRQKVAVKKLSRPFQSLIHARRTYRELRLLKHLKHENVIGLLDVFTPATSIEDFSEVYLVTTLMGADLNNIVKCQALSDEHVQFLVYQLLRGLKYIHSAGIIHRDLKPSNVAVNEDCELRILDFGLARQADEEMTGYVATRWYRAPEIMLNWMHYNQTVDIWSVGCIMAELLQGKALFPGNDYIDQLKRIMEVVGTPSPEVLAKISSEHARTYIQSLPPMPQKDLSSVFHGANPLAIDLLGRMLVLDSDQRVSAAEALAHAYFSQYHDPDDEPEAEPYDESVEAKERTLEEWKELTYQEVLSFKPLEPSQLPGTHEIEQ

Mus musculus [9] = assay: Tested ex vivo for MAPKAP plasma concentration at 1 hr after dosing; assay type: functional, organism-based
How it was run: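 BALB/c mice (n = 5) given 3 mg/kg ip in DMSO/EtOH/PEG400/saline (10:10:60:20); blood drawn 1 h post-dose. Plasma level determined by bioassay: serial plasma dilutions run in the p38 inhibition assay, and the compound's free p38 IC50 multiplied by 1/(plasma dilution giving 50% inhibition, EC50).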

Mus musculus [10] = assay: (§2) Ex vivo inhibition of Mitogen activated protein kinase activated protein 1 hr after 3 mg/kg dose; assay type: functional, organism-based; parameters: dose 3 mg/kg
How it was run: (§3)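 BALB/c mice (n = 5 per compound) dosed ip at 3 mg/kg in DMSO/EtOH/PEG400/saline (10:10:60:20). Blood collected 1 h after dosing and murine MAPKAP activity measured ex vivo as % inhibition. Significance versus vehicle assessed at p < 0.05.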

[11] = biological target: Mitogen-activated protein kinase 9 (Homo sapiens) (UniProt P45984); assay: Inhibition of recombinant human flag-tagged JNK2-beta-2 at 1000 nM; assay type: functional; how it was run: as §1
[12] = biological target: Mitogen-activated protein kinase 14 (Mus musculus) (UniProt P47811); assay: Inhibition of [gamma-33P]-ATP binding to recombinant murine p38 alpha at 100 nM
Mitogen-activated protein kinase 14 (Mus musculus), sequence (P47811 whole entry): as the sequence (P47811 whole entry, the tested form may be a part) above

[13] = biological target: Mitogen-activated protein kinase 11 (Mus musculus) (UniProt Q9WUI1); assay: Displacement of [gamma-33P]-ATP from recombinant murine Mitogen-activated protein kinase p38 beta at 100 nM
[14] = as §2; assay type: functional; conditions: Mus musculus; how it was run: as §3
Mus musculus [15] = species on record: Mus musculus; assay: Tested ex vivo for MAPKAP inhibition, activity expressed as plasma concentration; assay type: functional, organism-based
How it was run: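 Mice dosed ip at 3 mg/kg and plasma taken 1 h after dosing. Plasma compound level determined by bioassay: plasma was diluted in the p38 inhibition assay to find the dilution giving 50% inhibition (EC50). Concentration = free-compound p38 IC50 × 1/dilution factor.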

MAP kinase p38 [16] = biological target: T1, MAP kinase p38; assay: Inhibition of LPS-induced p38-related Tumor necrosis factor alpha release in human whole blood at 4000 nM; assay type: functional, tissue-based

Mitogen-activated protein kinase 11, sequence (Q9WUI1 whole entry, the tested form may be a part): as the sequence (Q9WUI1 whole entry) above

| IC50 [1] | inhibition [2] | IC50 [3] | inhibition [6] | Compound | IC50 (MAP kinase p38 [4]) | IC50 (MAP kinase p38 [5]) | inhibition (MAP kinase p38 [7]) | also measured |
| --- | --- | --- | --- | --- | --- | --- | --- | --- |
| 64 nM | 23% | 14 nM | – | O=c1ccc(-c2c(-c3ccc(F)cc3Cl)nc3ccccn23)nn1-c1c(Cl)cccc1Cl | 161 nM | – | – | – |
| 140 nM | – | 26 nM | 15% | Cc1ccccc1-n1nc(-c2c(-c3ccc(F)cc3F)nc3ccccn23)ccc1=O | 68 nM | 870 nM | – | – |
| – | 0% | 1000 nM | – | O=c1ccc(-c2c(-c3cccc(C(F)(F)F)c3)nc3ccccn23)nn1-c1c(Cl)cccc1Cl | – | – | 41% | inhibition [8]: 50% |
| 94 nM | – | 14 nM | 4% | Cc1ccccc1N1N=C(c2c(-c3ccc(F)cc3Cl)nc3ccccn23)CCC1=O | 22 nM | 220 nM | – | – |
| 355 nM | 0% | 171 nM | – | O=C1CCC(c2c(-c3cccc(C(F)(F)F)c3)nc3ccccn23)=NN1c1ccccc1Cl | – | – | 72% | – |
| 2600 nM | 0% | 208 nM | – | O=C1CCC(c2c(-c3ccc(F)cc3Cl)nc3ccccn23)=NN1c1ccccc1Cl | 400 nM | – | – | – |
| – | – | 2000 nM | 26% | O=C1CCC(c2c(-c3cccc(Cl)c3Cl)nc3ccccn23)=NN1c1c(Cl)cccc1Cl | – | – | 59% | inhibition [8]: 57% |
| – | – | – | – | O=c1ncn2nc(Sc3ccc(F)cc3F)ccc2c1-c1c(Cl)cccc1Cl | – | – | – | Concentration (Mus musculus [9]): 1730 nM; inhibition (Mus musculus [10]): 29% |
| 44 nM | 15% | 22 nM | – | Cc1ccccc1-n1nc(-c2c(-c3cccc(Cl)c3Cl)nc3ccccn23)ccc1=O | 6 nM | 500 nM | – | – |
| – | – | – | – | Cc1ccccc1N1N=C(c2c(-c3cccc(Cl)c3Cl)nc3ccccn23)CCC1=O | 170 nM | – | – | inhibition [11]: 0%; inhibition [12]: 36%; inhibition [13]: 33% |
| 171 nM | 0% | 76 nM | – | O=c1ccc(-c2c(-c3ccc(F)cc3Cl)nc3ccccn23)nn1-c1ccccc1Cl | 161 nM | – | – | – |
| 28 nM | – | 9 nM | 16% | Cc1ccccc1-n1nc(-c2c(-c3ccc(F)cc3Cl)nc3ccccn23)ccc1=O | 20 nM | 100 nM | – | inhibition in vivo at 3 mg/kg [14]: 42%; Concentration (Mus musculus [15]): 810 nM |
| 78 nM | 4% | 8 nM | – | Cc1ccccc1N1N=C(c2c(-c3ccc(F)cc3F)nc3ccccn23)CCC1=O | 14 nM | 440 nM | – | – |
| – | – | 344 nM | – | O=c1ccc(-c2c(-c3cccc(C(F)(F)F)c3)nc3ccccn23)nn1-c1ccccc1Cl | – | – | 48% | – |
| 112 nM | – | 22 nM | 11% | O=c1ccc(-c2c(-c3ccc(F)cc3F)nc3ccccn23)nn1-c1c(Cl)cccc1Cl | – | 1000 nM | 89% | – |
| 63 nM | 22% | 8 nM | – | O=C1CCC(c2c(-c3ccc(F)cc3F)nc3ccccn23)=NN1c1c(Cl)cccc1Cl | 10 nM | 205 nM | – | – |
| 890 nM | – | 270 nM | 14% | O=c1ccc(-c2c(-c3cccc(Cl)c3Cl)nc3ccccn23)nn1-c1c(Cl)cccc1Cl | – | – | 65% | – |
| 153 nM | 40% | 49 nM | – | O=c1ccc(-c2c(-c3ccc(F)cc3)nc3ccccn23)nn1-c1c(Cl)cccc1Cl | 70 nM | – | – | inhibition (MAP kinase p38 [16]): 60% |
| 670 nM | 0% | 42 nM | – | O=C1CCC(c2c(-c3ccc(F)cc3Cl)nc3ccccn23)=NN1c1c(Cl)cccc1Cl | 180 nM | – | – | – |
